Where two headings read alike, the source gives them in different places.
Design: species or system human
In short: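 Organ time–activity curves came from whole-body scan VOI data. These were fitted mono-exponentially in five animals; in the sixth, with two scans, a linear fit to the log values was used. Time-integrated activity coefficients were scaled by the ratio of body-mass-normalised human to CT-derived macaque organ masses. Intestinal values were split in thirds across small intestine, ULI and LLI. Organ doses (mSv/MBq) were computed per animal with the OLINDA/EXM 1.1 adult male model.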

## O=C(O)C[18F] [^18F-FACE, ^18F-fluoroacetate]
From animal 2, male
  Organ dose to adult human model, Lungs: 0.010 mSv/MBq
  Organ dose to adult human model, Muscle: 0.010 mSv/MBq
  Organ dose to adult human model, Osteogenic cells: 0.014 mSv/MBq
  Organ dose to adult human model, Pancreas: 0.014 mSv/MBq
  Organ dose to adult human model, Red marrow: 0.011 mSv/MBq
  Organ dose to adult human model, Skin: 0.007 mSv/MBq
  Organ dose to adult human model, Small intestine: 0.045 mSv/MBq
  Organ dose to adult human model, Spleen: 0.011 mSv/MBq
  Organ dose to adult human model, Stomach wall: 0.013 mSv/MBq
  Organ dose to adult human model, Testes: 0.009 mSv/MBq
  Organ dose to adult human model, Thymus: 0.010 mSv/MBq
  Organ dose to adult human model, Thyroid: 0.009 mSv/MBq
  Organ dose to adult human model, ULI wall (upper large intestine): 0.071 mSv/MBq
  Organ dose to adult human model, Urinary bladder wall: 0.015 mSv/MBq
From animal 3, male
  Dose to adult human model, Total body: 0.012 mSv/MBq
  ED effective dose, adult human model: 0.028 mSv/MBq
  EDE effective dose equivalent, adult human model: 0.030 mSv/MBq
  Organ dose to adult human model, Adrenals: 0.013 mSv/MBq
  Organ dose to adult human model, Brain: 0.009 mSv/MBq
  Organ dose to adult human model, Breasts: 0.008 mSv/MBq
  Organ dose to adult human model, Gallbladder wall: 0.017 mSv/MBq
  Organ dose to adult human model, Heart wall: 0.020 mSv/MBq
  Organ dose to adult human model, Kidneys: 0.034 mSv/MBq
  Organ dose to adult human model, LLI wall (lower large intestine): 0.120 mSv/MBq
  Organ dose to adult human model, Liver: 0.014 mSv/MBq
  Organ dose to adult human model, Lungs: 0.010 mSv/MBq
  Organ dose to adult human model, Muscle: 0.011 mSv/MBq
  Organ dose to adult human model, Osteogenic cells: 0.016 mSv/MBq
  Organ dose to adult human model, Pancreas: 0.014 mSv/MBq
  Organ dose to adult human model, Red marrow: 0.012 mSv/MBq
  Organ dose to adult human model, Skin: 0.008 mSv/MBq
  Organ dose to adult human model, Small intestine: 0.055 mSv/MBq
  Organ dose to adult human model, Spleen: 0.012 mSv/MBq
  Organ dose to adult human model, Stomach wall: 0.014 mSv/MBq
  Organ dose to adult human model, Testes: 0.010 mSv/MBq
  Organ dose to adult human model, Thymus: 0.010 mSv/MBq
  Organ dose to adult human model, Thyroid: 0.010 mSv/MBq
  Organ dose to adult human model, ULI wall (upper large intestine): 0.088 mSv/MBq
  Organ dose to adult human model, Urinary bladder wall: 0.017 mSv/MBq
From animal 4, female
  Dose to adult human model, Total body: 0.008 mSv/MBq
  ED effective dose, adult human model: 0.016 mSv/MBq
  EDE effective dose equivalent, adult human model: 0.019 mSv/MBq
  Organ dose to adult human model, Adrenals: 0.010 mSv/MBq
  Organ dose to adult human model, Brain: 0.005 mSv/MBq
  Organ dose to adult human model, Breasts: 0.005 mSv/MBq
  Organ dose to adult human model, Gallbladder wall: 0.040 mSv/MBq
  Organ dose to adult human model, Heart wall: 0.027 mSv/MBq
  Organ dose to adult human model, Kidneys: 0.026 mSv/MBq
  Organ dose to adult human model, LLI wall (lower large intestine): 0.060 mSv/MBq
  Organ dose to adult human model, Liver: 0.032 mSv/MBq
  Organ dose to adult human model, Lungs: 0.007 mSv/MBq
  Organ dose to adult human model, Muscle: 0.007 mSv/MBq
  Organ dose to adult human model, Osteogenic cells: 0.010 mSv/MBq
  Organ dose to adult human model, Ovaries: 0.013 mSv/MBq
  Organ dose to adult human model, Pancreas: 0.010 mSv/MBq
  Organ dose to adult human model, Red marrow: 0.007 mSv/MBq
  Organ dose to adult human model, Skin: 0.005 mSv/MBq
  Organ dose to adult human model, Small intestine: 0.029 mSv/MBq
  Organ dose to adult human model, Spleen: 0.008 mSv/MBq
  Organ dose to adult human model, Stomach wall: 0.009 mSv/MBq
  Organ dose to adult human model, Thymus: 0.007 mSv/MBq
  Organ dose to adult human model, Thyroid: 0.006 mSv/MBq
  Organ dose to adult human model, ULI wall (upper large intestine): 0.045 mSv/MBq
  Organ dose to adult human model, Urinary bladder wall: 0.014 mSv/MBq
  Organ dose to adult human model, Uterus: 0.011 mSv/MBq
From animal 5, female
  Dose to adult human model, Total body: 0.010 mSv/MBq
  ED effective dose, adult human model: 0.018 mSv/MBq
  EDE effective dose equivalent, adult human model: 0.021 mSv/MBq
  Organ dose to adult human model, Adrenals: 0.012 mSv/MBq
  Organ dose to adult human model, Brain: 0.008 mSv/MBq
  Organ dose to adult human model, Breasts: 0.008 mSv/MBq
  Organ dose to adult human model, Gallbladder wall: 0.036 mSv/MBq
  Organ dose to adult human model, Heart wall: 0.015 mSv/MBq
  Organ dose to adult human model, Kidneys: 0.042 mSv/MBq
  Organ dose to adult human model, LLI wall (lower large intestine): 0.062 mSv/MBq
  Organ dose to adult human model, Liver: 0.015 mSv/MBq
  Organ dose to adult human model, Lungs: 0.009 mSv/MBq
  Organ dose to adult human model, Muscle: 0.010 mSv/MBq
  Organ dose to adult human model, Osteogenic cells: 0.014 mSv/MBq
  Organ dose to adult human model, Ovaries: 0.017 mSv/MBq
  Organ dose to adult human model, Pancreas: 0.013 mSv/MBq
  Organ dose to adult human model, Red marrow: 0.010 mSv/MBq
  Organ dose to adult human model, Skin: 0.007 mSv/MBq
  Organ dose to adult human model, Small intestine: 0.031 mSv/MBq
  Organ dose to adult human model, Spleen: 0.011 mSv/MBq
  Organ dose to adult human model, Stomach wall: 0.012 mSv/MBq
  Organ dose to adult human model, Thymus: 0.009 mSv/MBq
  Organ dose to adult human model, Thyroid: 0.009 mSv/MBq
  Organ dose to adult human model, ULI wall (upper large intestine): 0.047 mSv/MBq
  Organ dose to adult human model, Urinary bladder wall: 0.017 mSv/MBq
  Organ dose to adult human model, Uterus: 0.014 mSv/MBq
From animal 6, female
  Dose to adult human model, Total body: 0.012 mSv/MBq
  ED effective dose, adult human model: 0.018 mSv/MBq
  EDE effective dose equivalent, adult human model: 0.019 mSv/MBq
  Organ dose to adult human model, Adrenals: 0.013 mSv/MBq
  Organ dose to adult human model, Brain: 0.010 mSv/MBq
  Organ dose to adult human model, Breasts: 0.009 mSv/MBq
  Organ dose to adult human model, Gallbladder wall: 0.016 mSv/MBq
  Organ dose to adult human model, Heart wall: 0.017 mSv/MBq
  Organ dose to adult human model, Kidneys: 0.026 mSv/MBq
  Organ dose to adult human model, LLI wall (lower large intestine): 0.052 mSv/MBq
  Organ dose to adult human model, Liver: 0.017 mSv/MBq
  Organ dose to adult human model, Lungs: 0.011 mSv/MBq
  Organ dose to adult human model, Muscle: 0.011 mSv/MBq
  Organ dose to adult human model, Osteogenic cells: 0.017 mSv/MBq
  Organ dose to adult human model, Ovaries: 0.018 mSv/MBq
  Organ dose to adult human model, Pancreas: 0.014 mSv/MBq
  Organ dose to adult human model, Red marrow: 0.011 mSv/MBq
  Organ dose to adult human model, Skin: 0.009 mSv/MBq
  Organ dose to adult human model, Small intestine: 0.029 mSv/MBq
  Organ dose to adult human model, Spleen: 0.013 mSv/MBq
  Organ dose to adult human model, Stomach wall: 0.013 mSv/MBq
  Organ dose to adult human model, Thymus: 0.011 mSv/MBq
  Organ dose to adult human model, Thyroid: 0.011 mSv/MBq
  Organ dose to adult human model, ULI wall (upper large intestine): 0.040 mSv/MBq
  Organ dose to adult human model, Urinary bladder wall: 0.021 mSv/MBq
  Organ dose to adult human model, Uterus: 0.016 mSv/MBq

From article PMC3902791 (Molecular imaging and biology : MIB : the official …, 2012)
